From ChEMBL document CHEMBL5329172, “Chloroacetamide fragment library screening identifies new scaffolds for covalent inhibition of the TEAD·YAP1 interaction” (RSC Med Chem, 2023)
Active and inactive are the calls of the source. No cut-off for these calls is given here.

Assays:
[1] = molecular target: T1, TEAD2-YAP1 (Homo sapiens) (UniProt P46937+Q15562); assay: (§1) Inhibition of TEAD2 (217 to 447 residues) (unknown origin) expressed in Escherichia coli BL21 (DE3) cells/FAM-labelled YAP1 (60 to 99 residues)(unknown origin) protein-protein interaction assessed as maximum inhibition at 50 uM preincubated for 24 hrs at 4 degree C with compound followed by fluorescent labelled YAP1 addition by fluorescence polarization assay
In short: (§2)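 FP: 64 nM TEAD4, TEAD4C367S, TEAD2 or TEAD3, or 250 nM TEAD1, was preincubated with compound for 24 h at 4 °C in PBS with 0.01% Triton X-100. FAM-YAP1 60–99 peptide (disulfide-crosslinked) was then added at 16 nM final. Polarization was read at ex 485/em 535 nm. Percent inhibition was taken relative to no-compound and no-protein controls. The single-point primary screen used 50 μM.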

[2] = molecular target: TEAD2-YAP1 (Homo sapiens, UniProt Q15562); assay: as §1, with “interaction” for “interaction assessed as maximum inhibition at 50 uM”; in short: as §2
[3] = molecular target: T2, TEAD3-YAP1 (Homo sapiens) (UniProt P46937+Q99594); assay: as §1, with “TEAD3 (210” for “TEAD2 (217”, “427” for “447”, “interaction” for “interaction assessed as maximum inhibition at 50 uM”; in short: as §2
[4] = species: Homo sapiens; assay: as §1, with “GST-tagged TEAD4 C367S mutant” for “TEAD2 (217 to 447 residues)”, “interaction” for “interaction assessed as maximum inhibition at 50 uM”, “TEAD4 C367S mutant” for “compound”; in short: as §2
[5] = molecular target: T3, YAP1-TEAD4 (Homo sapiens, UniProt Q15561); assay: as §1, with “GST-tagged TEAD4” for “TEAD2”, “434” for “447”, “interaction” for “interaction assessed as maximum inhibition at 50 uM”, “48” for “24”, “TEAD4” for “compound”
In short: (§3)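 Time-course FP: 64 nM TEAD4 was preincubated with varying compound concentrations for 0.5, 6, 24 or 48 h at 4 °C in PBS with 0.01% Triton X-100. 16 nM FAM-YAP1 60–99 peptide was then added and polarization read at 485/535 nm, n = 2. Inhibition was taken relative to no-compound and no-protein controls.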

[6] = molecular target: T4, YAP1-TEAD4 (Homo sapiens) (UniProt P46937+Q15561); assay: as §1, with “GST-tagged TEAD4” for “TEAD2”, “434” for “447”, “assessed” for “assessed as”, “inhibition” for “inhibition at 50 uM”, “6” for “24”, “TEAD4” for “compound”; in short: as §3
[7] = molecular target: T3, YAP1-TEAD4; assay: as §1, with “GST-tagged TEAD4” for “TEAD2”, “434” for “447”, “interaction” for “interaction assessed as maximum inhibition at 50 uM”, “TEAD4” for “compound”; in short: as §2
[8] = molecular target: T4, YAP1-TEAD4 (Homo sapiens); assay: (§4) Covalent inhibition of GST-tagged TEAD4 (217 to 434 residues) (unknown origin) expressed in Escherichia coli BL21 (DE3) cells/FAM-labelled YAP1 (60 to 99 residues)(unknown origin) protein-protein interaction assessed as protein-compound adduct formation by second order rate constant, kinact/ki ratio at 100 uM incubated for 0.5 to 6 hrs at 4 degree C followed by mass spectrometry analysis; settings: time 0.5-6 hrs
In short: (§5)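 Kinetics by MS: 2.5 μM TEAD4 was incubated at 4 °C with 3.1–100 μM compound. Aliquots were quenched with 0.1 M formic acid at set times from 0.5 h upward and analysed by whole-protein MS. Adduct relative to unreacted protein was fit to 100×(1−e^(−kobs·t)) to give kobs. kobs versus concentration was fit hyperbolically for kinact and KI, or linearly for kinact/KI where no plateau was reached.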

[9] = test system: S2; assay: Inhibition of uPAR (unknown origin) expressed in S2 cells/FAM-labelled alpha-helical peptide AE-147 (unknown origin) protein-protein interaction preincubated for 24 hrs at 4 degree C with uPAR followed by fluorescent labelled AE-147 addition by fluorescence polarization assay; settings: Homo sapiens
In short: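 Counter-screen FP: 250 nM uPAR lacking the GPI anchor (from S2 cells) was preincubated with compound for 24 h at 4 °C in PBS with 0.01% Triton X-100. AE-147-FAM peptide was then added at 100 nM final and polarization read at ex 485/em 535 nm.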

[10] = molecular target: T4, YAP1-TEAD4 (Homo sapiens); assay: as §1, with “GST-tagged TEAD4” for “TEAD2”, “434” for “447”, “TEAD4” for “compound”; in short: as §2
[11] = molecular target: T3, YAP1-TEAD4; assay: as §1, with “GST-tagged TEAD4” for “TEAD2”, “434” for “447”, “interaction” for “interaction assessed as maximum inhibition at 50 uM”, “6” for “24”, “TEAD4” for “compound”; in short: as §3
[12] = molecular target: T5, Transcriptional coactivator YAP1/Transcriptional enhancer factor TEF-1 (Homo sapiens) (UniProt P46937+P28347); assay: as §4, with “TEAD1 (209” for “GST-tagged TEAD4 (217”, “426” for “434”, “formation” for “formation by second order rate constant, kinact/ki ratio”, “24” for “0.5 to 6”
In short: (§6)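 Intact-protein MS: 2.5 μM protein (TEAD4 217–434 with GST cleaved, TEAD4C367S, TEAD1 209–426, TEAD2 217–447 or TEAD3 210–427) incubated with 100 μM compound in PBS for 24 h at 4 °C. Samples were centrifuged to remove precipitate, desalted on a C3 reverse-phase column with a water/acetonitrile 0.1% formic acid gradient, and masses were read by Q-TOF. Adduct peaks were reported as percent.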

[13] = molecular target: T4, YAP1-TEAD4 (Homo sapiens); assay: as §1, with “GST-tagged TEAD4” for “TEAD2”, “434” for “447”, “assessed” for “assessed as”, “inhibition” for “inhibition at 50 uM”, “48” for “24”, “TEAD4” for “compound”; in short: as §3
[14] = molecular target: T4, YAP1-TEAD4 (Homo sapiens); assay: as §4, with “formation” for “formation by second order rate constant, kinact/ki ratio”, “24” for “0.5 to 6”; in short: as §6
[15] = species: Homo sapiens; assay: Covalent inhibition of GST-tagged TEAD4 C367S mutant (unknown origin) expressed in Escherichia coli BL21 (DE3)/FAM-labelled YAP1 (60 to 99 residues)(unknown origin) protein-protein interaction assessed as protein-compound adduct formation at 100 uM incubated for 24 hrs at 4 degree C followed by mass spectrometry analysis; in short: as §6
[16] = molecular target: Transcriptional coactivator YAP1/Transcriptional enhancer factor TEF-1 (Homo sapiens, UniProt P28347); assay: as §1, with “TEAD1 (209” for “TEAD2 (217”, “426” for “447”, “interaction” for “interaction assessed as maximum inhibition at 50 uM”; in short: as §2
[17] = molecular target: T5, Transcriptional coactivator YAP1/Transcriptional enhancer factor TEF-1 (Homo sapiens); assay: as §1, with “TEAD1 (209” for “TEAD2 (217”, “426” for “447”; in short: as §2
[18] = molecular target: T3, YAP1-TEAD4; assay: as §1, with “GST-tagged TEAD4” for “TEAD2”, “434” for “447”, “interaction” for “interaction assessed as maximum inhibition at 50 uM”, “0.5” for “24”, “TEAD4” for “compound”; in short: as §3
[19] = as §1, with “GST-tagged TEAD4 C367S mutant” for “TEAD2 (217 to 447 residues)”, “interaction” for “interaction assessed as maximum inhibition at 50 uM”, “TEAD4 C367S mutant” for “compound”; parameters: species or system Homo sapiens; in short: as §2
[20] = molecular target: T5, Transcriptional coactivator YAP1/Transcriptional enhancer factor TEF-1 (Homo sapiens); assay: as §1, with “TEAD1 (209” for “TEAD2 (217”, “426” for “447”, “interaction” for “interaction assessed as maximum inhibition at 50 uM”; in short: as §2
[21] = molecular target: T1, TEAD2-YAP1 (Homo sapiens); assay: as §1, with “interaction” for “interaction assessed as maximum inhibition at 50 uM”; in short: as §2
[22] = molecular target: T3, YAP1-TEAD4; assay: as §4, with “measuring inhibition constant” for “second order rate constant, kinact/ki ratio”; in short: as §5
[23] = molecular target: T4, YAP1-TEAD4 (Homo sapiens); assay: as §4, with “measuring reaction half life” for “second order rate constant, kinact/ki ratio”; settings: time 0.5-6 hrs; in short: as §5
[24] = molecular target: T4, YAP1-TEAD4 (Homo sapiens); assay: (§7) Covalent inhibition of GST-tagged TEAD4 (217 to 434 residues) (unknown origin) expressed in Escherichia coli BL21 (DE3) cells/FAM-labelled YAP1 (60 to 99 residues)(unknown origin) protein-protein interaction assessed as second protein-compound adduct formation at 100 uM incubated for 24 hrs at 4 degree C followed by mass spectrometry analysis; in short: as §6
[25] = molecular target: T4, YAP1-TEAD4 (Homo sapiens); assay: as §7, with “additional” for “second”; in short: as §6
[26] = molecular target: T4, YAP1-TEAD4 (Homo sapiens); assay: as §1, with “GST-tagged TEAD4” for “TEAD2”, “434” for “447”, “assessed” for “assessed as”, “inhibition” for “inhibition at 50 uM”, “0.5” for “24”, “TEAD4” for “compound”; in short: as §3
[27] = molecular target: T1, TEAD2-YAP1 (Homo sapiens); assay: as §7, with “TEAD2” for “GST-tagged TEAD4”, “447” for “434”, “as” for “as second”; in short: as §6
[28] = molecular target: T2, TEAD3-YAP1 (Homo sapiens); assay: as §7, with “TEAD3 (210” for “GST-tagged TEAD4 (217”, “427” for “434”, “as” for “as second”; in short: as §6

T2 sequence (P46937 whole entry, looked up, the tested form may be a part): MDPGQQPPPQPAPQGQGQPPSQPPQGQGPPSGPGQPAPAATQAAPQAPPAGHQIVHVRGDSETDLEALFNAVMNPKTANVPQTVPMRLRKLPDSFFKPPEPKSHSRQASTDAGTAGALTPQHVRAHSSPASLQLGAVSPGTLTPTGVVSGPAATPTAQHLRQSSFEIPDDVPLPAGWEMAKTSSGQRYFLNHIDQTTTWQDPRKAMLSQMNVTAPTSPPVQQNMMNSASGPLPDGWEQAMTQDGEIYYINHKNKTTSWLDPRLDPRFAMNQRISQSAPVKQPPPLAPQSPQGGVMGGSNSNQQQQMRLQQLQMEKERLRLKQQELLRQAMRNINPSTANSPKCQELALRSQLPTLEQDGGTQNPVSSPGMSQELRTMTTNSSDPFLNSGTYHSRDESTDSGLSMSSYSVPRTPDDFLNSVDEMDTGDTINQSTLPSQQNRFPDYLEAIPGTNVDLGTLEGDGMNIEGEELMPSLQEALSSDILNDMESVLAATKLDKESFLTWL
T2 sequence (Q99594 whole entry, looked up, the tested form may be a part): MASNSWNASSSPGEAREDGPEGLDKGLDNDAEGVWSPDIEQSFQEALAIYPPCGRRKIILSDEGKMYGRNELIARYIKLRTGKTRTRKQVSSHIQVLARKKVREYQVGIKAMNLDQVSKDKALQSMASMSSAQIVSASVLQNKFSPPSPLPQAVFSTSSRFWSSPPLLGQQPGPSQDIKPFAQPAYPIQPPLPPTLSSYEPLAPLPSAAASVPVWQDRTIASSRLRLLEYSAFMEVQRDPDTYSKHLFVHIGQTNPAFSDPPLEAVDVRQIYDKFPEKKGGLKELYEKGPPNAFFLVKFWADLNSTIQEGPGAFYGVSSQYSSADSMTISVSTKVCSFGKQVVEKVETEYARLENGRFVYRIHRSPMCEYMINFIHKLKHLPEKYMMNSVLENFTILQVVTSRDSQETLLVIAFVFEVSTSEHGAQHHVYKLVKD
Sequence of TEAD2-YAP1 (P46937 whole entry): as the sequence (P46937 whole entry, looked up, the tested form may be a part) above
Sequence of TEAD2-YAP1 (Q15562 whole entry): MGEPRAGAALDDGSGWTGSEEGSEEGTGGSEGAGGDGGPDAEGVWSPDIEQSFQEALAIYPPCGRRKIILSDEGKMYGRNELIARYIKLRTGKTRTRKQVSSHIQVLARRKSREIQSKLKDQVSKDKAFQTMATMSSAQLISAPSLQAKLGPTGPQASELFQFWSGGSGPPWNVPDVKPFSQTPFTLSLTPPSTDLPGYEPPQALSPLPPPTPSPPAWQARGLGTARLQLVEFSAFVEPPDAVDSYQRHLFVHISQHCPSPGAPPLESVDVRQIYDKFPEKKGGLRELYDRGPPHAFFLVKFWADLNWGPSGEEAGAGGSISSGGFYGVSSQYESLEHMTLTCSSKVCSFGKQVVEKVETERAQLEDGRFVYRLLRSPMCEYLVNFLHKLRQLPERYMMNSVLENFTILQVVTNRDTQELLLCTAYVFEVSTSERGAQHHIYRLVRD
T1 sequence (P46937 whole entry, looked up, the tested form may be a part): as the sequence (P46937 whole entry, looked up, the tested form may be a part) above
T1 sequence (Q15562 whole entry, looked up, the tested form may be a part): as the sequence (Q15562 whole entry) above
T3 sequence (P46937 whole entry): as the sequence (P46937 whole entry, looked up, the tested form may be a part) above
T3 sequence (Q15561 whole entry): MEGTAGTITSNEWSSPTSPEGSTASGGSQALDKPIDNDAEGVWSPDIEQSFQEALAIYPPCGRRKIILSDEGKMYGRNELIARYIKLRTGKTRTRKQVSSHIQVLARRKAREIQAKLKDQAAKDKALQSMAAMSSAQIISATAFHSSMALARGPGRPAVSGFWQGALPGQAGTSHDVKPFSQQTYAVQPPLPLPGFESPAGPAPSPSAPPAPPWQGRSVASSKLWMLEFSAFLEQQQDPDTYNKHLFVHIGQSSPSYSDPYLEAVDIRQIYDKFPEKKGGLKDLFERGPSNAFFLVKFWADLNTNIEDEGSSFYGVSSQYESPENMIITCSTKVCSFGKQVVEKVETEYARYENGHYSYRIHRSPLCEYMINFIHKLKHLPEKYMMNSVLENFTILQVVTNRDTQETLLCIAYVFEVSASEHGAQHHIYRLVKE
T5 sequence (P28347 whole entry, looked up): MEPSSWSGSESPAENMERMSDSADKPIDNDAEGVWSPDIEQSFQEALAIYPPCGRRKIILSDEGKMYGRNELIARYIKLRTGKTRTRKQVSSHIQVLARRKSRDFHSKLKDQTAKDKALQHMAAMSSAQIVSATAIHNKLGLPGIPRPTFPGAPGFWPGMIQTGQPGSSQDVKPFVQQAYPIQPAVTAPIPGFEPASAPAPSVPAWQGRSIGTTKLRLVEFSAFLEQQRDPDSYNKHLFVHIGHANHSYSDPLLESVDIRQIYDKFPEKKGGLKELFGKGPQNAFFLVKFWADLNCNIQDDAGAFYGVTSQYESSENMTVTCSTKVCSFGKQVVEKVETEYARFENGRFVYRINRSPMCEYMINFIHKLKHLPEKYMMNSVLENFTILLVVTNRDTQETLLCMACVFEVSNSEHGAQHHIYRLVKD
T5 sequence (P46937 whole entry, looked up): as the sequence (P46937 whole entry, looked up, the tested form may be a part) above
Sequence of Transcriptional coactivator YAP1/Transcriptional enhancer factor TEF-1 (P46937 whole entry): as the sequence (P46937 whole entry, looked up, the tested form may be a part) above
Sequence of Transcriptional coactivator YAP1/Transcriptional enhancer factor TEF-1 (P28347 whole entry): as the sequence (P28347 whole entry, looked up) above

SMILES | Imax [1] | IC50 [2] | inhibition [3] | IC50 [5] | Imax [6] | IC50 [7] | Ratio [8] | Imax [10] | IC50 [11] | inhibition [12] | Imax [13] | percent protein-compound adduct formation [14] | inhibition [15] | IC50 [18] | inhibition [20] | Ki [22] | T1/2 [23] | percent second protein-compound adduct [24] | inhibition [4] | inhibition [9] | also measured
NC(=O)c1oc2ccccc2c1NC(=O)CCl | – | 254 µM | inactive | – | – | 0.9 µM | 0.3 M⁻¹ s⁻¹ | 35% | – | 100% | – | – | inactive | 40 µM | – | – | – | – | – | – | IC50 [16]: 3 µM; Imax [17]: 31%
O=C(CCl)NCCSc1ccc(Cl)cc1 | – | 86.7 µM | inactive | – | – | 1.4 µM | 1.6 M⁻¹ s⁻¹ | 35% | – | Active | – | – | inactive | – | – | – | – | – | – | – | IC50 [16]: 182 µM
O=C(NCCc1ccccc1)C(c1cccs1)N(C(=O)CCl)c1cccc(Cl)c1 (stereo unspecified) | – | – | inactive | 0.9 µM | 37% | 1.4 µM | 5.1 M⁻¹ s⁻¹ | 31% | 4.6 µM | Active | 37% | 55% | inactive | 9.7 µM | inactive | 17.3 µM | 2.2 h | 18% | inactive | inactive | inhibition [21]: inactive; Imax [26]: 37%; percent protein-compound adduct formation [25]: 17%
COc1cccc(C2CC(Cc3cccs3)=NN2C(=O)CCl)c1OC (stereo unspecified) | 35% | 3.1 µM | inactive | 2.6 µM | 53% | 3.3 µM | 8.3 M⁻¹ s⁻¹ | 48% | 10.2 µM | Active | 53% | 78% | inactive | 23.6 µM | inactive | 37.7 µM | 0.6 h | 15% | inactive | inactive | inhibition [27]: Active; inhibition [28]: Active; Imax [26]: 53%
Cc1ccc(C2=NN(C(=O)CCl)C(c3ccco3)C2)cc1 (stereo unspecified) | 29% | 2.3 µM | inactive | 1.4 µM | 35% | 2.2 µM | 13.5 M⁻¹ s⁻¹ | 40% | 5.9 µM | Active | 35% | 85% | inactive | 18.1 µM | inactive | – | – | 15% | inactive | inactive | inhibition [27]: Active; Imax [26]: 35%

More lines, in order of falling IC50 [7], values ahead:

Imax [1] | IC50 [2] | inhibition [3] | IC50 [5] | Imax [6] | IC50 [7] | Ratio [8] | Imax [10] | IC50 [11] | inhibition [12] | Imax [13] | percent protein-compound adduct formation [14] | inhibition [15] | IC50 [18] | inhibition [20] | Ki [22] | T1/2 [23] | percent second protein-compound adduct [24] | SMILES | inhibition [4] | inhibition [9] | also measured
– | – | inactive | 4.7 µM | 33% | 22.8 µM | 28.1 M⁻¹ s⁻¹ | 41% | 38.1 µM | Active | 33% | 100% | – | – | inactive | 94 µM | 0.1 h | – | O=C(Nc1ccccc1)C1CCN(C(=O)CCl)CC1 | inactive | inactive | inhibition [21]: inactive
– | – | – | – | – | 20.7 µM | – | 100% | – | – | – | – | – | – | – | – | – | – | COc1ccccc1CN(C(=O)CCl)C(C(=O)NC1CCCCC1)c1ccncc1 (stereo unspecified) | – | inactive | IC50 [19]: 27.9 µM
14% | 46.5 µM | inactive | 19.4 µM | 45% | 11.1 µM | 2.4 M⁻¹ s⁻¹ | 44% | 56.3 µM | Active | 45% | 100% | – | – | – | – | – | – | CCOc1ccc(S(=O)(=O)N2CCN(C(=O)CCl)CC2)cc1 | inactive | inactive | –
22% | 22 µM | inactive | 5.3 µM | 38% | 4.2 µM | 1.3 M⁻¹ s⁻¹ | 37% | 54.5 µM | Active | 38% | 46% | inactive | – | inactive | 45.8 µM | 3.3 h | 11% | CCS(=O)(=O)Oc1ccc(CN(Cc2ccc(F)cc2)C(=O)CCl)cc1 | inactive | inactive | percent protein-compound adduct formation [25]: 20%
